Our source for the IC50 values is ChEMBL document CHEMBL1131469, “Novel non-peptide fibrinogen receptor antagonists. 1. Synthesis and glycoprotein IIb-IIIa antagonistic activities of 1,3,4-trisubstituted 2-oxopiperazine derivatives incorporating side-chain functions of the RGDF peptide” (J Med Chem, 1998).

Peptide text beside a SMILES is read from it.

Sequence of Integrin alpha-IIb/beta-3 (P05106 27-788 limits assumed): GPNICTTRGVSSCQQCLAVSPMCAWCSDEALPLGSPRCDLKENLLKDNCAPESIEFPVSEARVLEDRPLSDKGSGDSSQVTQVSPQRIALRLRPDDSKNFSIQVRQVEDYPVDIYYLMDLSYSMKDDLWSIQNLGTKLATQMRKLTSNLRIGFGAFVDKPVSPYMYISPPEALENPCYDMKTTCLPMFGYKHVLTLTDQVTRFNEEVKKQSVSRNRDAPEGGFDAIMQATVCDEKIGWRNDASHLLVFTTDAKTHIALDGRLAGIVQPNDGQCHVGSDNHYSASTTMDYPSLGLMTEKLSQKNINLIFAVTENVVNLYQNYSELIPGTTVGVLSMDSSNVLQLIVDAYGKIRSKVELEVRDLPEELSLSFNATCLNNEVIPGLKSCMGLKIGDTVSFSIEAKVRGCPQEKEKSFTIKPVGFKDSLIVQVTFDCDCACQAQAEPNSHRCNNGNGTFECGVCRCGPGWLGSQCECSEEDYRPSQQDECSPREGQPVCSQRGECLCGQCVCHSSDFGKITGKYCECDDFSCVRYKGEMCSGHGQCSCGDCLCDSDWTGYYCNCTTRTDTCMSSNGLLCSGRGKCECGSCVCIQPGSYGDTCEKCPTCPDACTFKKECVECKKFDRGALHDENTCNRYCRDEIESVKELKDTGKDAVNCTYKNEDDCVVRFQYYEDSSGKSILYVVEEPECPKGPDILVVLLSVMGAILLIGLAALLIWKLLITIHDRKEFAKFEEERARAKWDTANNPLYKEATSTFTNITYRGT
Sequence of Integrin alpha-IIb/beta-3 (P08514 32-887 limits assumed): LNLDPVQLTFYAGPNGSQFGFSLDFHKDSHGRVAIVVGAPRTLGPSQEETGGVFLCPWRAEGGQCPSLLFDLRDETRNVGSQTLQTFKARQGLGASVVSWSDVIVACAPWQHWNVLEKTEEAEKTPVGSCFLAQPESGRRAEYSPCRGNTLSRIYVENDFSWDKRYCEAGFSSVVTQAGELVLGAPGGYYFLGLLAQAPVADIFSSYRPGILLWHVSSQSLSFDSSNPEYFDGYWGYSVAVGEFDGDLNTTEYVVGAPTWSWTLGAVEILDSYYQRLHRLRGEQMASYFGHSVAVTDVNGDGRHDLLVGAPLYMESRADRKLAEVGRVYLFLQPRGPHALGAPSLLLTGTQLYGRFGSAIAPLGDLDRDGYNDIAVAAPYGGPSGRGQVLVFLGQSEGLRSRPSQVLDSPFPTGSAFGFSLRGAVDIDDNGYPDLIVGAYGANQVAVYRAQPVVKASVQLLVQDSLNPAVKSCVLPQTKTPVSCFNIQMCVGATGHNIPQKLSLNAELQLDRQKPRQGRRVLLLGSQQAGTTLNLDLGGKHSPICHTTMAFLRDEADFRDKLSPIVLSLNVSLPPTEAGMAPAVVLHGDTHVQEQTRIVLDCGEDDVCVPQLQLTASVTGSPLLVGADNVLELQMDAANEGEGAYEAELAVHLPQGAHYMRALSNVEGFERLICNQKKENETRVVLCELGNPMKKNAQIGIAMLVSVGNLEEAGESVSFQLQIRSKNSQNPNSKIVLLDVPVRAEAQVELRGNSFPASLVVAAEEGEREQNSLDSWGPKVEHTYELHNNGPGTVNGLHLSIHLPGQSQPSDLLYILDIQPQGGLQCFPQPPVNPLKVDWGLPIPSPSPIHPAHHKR
Sequence of Integrin alpha-IIb/beta-3 (P08514 891-1039 limits assumed): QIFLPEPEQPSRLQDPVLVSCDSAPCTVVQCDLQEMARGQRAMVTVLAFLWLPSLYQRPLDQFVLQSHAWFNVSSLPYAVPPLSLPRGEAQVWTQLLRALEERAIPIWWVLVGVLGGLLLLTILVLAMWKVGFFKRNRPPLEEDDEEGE

The target of this test is Integrin alpha-IIb/beta-3 (Homo sapiens, UniProt P05106+P08514). In words: Ability to inhibit binding of biotin-labeled human fibrinogen to immobilized fibrinogen receptor purified from human erythroleukemia (HEL) cells. A digest of the protocol:
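Purified GP IIb-IIIa (1 μg/mL, pH 7.4 Tris/NaCl/CaCl2 buffer) coated overnight at 4 °C, blocked with 3.5% BSA 2 h at 30 °C. Wells then incubated with 1 nM biotinylated fibrinogen plus graded compound concentrations, 3 h at 30 °C. IC50 from dose–response curves.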
Consider `N=C(N)c1ccc(C(=O)NCC(=O)N2CCN(CC(=O)O)C(=O)[C@@H]2CCC(=O)O)cc1`, for which the IC50 (usually the midpoint of a concentration-inhibition curve) is 0.21 nM. As for `N=C(N)c1cccc(C(=O)NCC(=O)N2CCN(CC(=O)O)C(=O)[C@@H]2CC(=O)O)c1`, the IC50 came to 130 nM. The compound `N=C(N)c1ccc(C(=O)NCC(=O)N2CCN(CC(=O)O)C(=O)[C@@H]2Cc2ccccc2)cc1` yielded an IC50 of 1.95 nM. Turning to `COC(=O)C[C@@H]1C(=O)N(CC(=O)O)CCN1C(=O)CNC(=O)c1ccc(C(=N)N)cc1`, the IC50 came to 16.4 nM.

Compound `N=C(N)c1ccc(C(=O)NCC(=O)N2CCN(CC(N)=O)C(=O)[C@@H]2CC(=O)O)cc1` had an IC50 of 330 nM. Compared with the last compound, the IC50 is about 20-fold higher. In turn, `N=C(N)c1ccc(C(=O)NCC(=O)N2CCN(CCC(=O)O)C(=O)[C@@H]2CC(=O)O)cc1` displayed an IC50 of 63 nM.

With `COC(=O)CC[C@H]1C(=O)N(CC(=O)O)CCN1C(=O)CNC(=O)c1ccc(C(=N)N)cc1`, the IC50 is 0.29 nM. The value for `N=C(N)NCC1CCC(C(=O)NCC(=O)N2CCN(CC(=O)O)C(=O)[C@@H]2CC(=O)O)CC1` (stereo not given in full) was 20 nM; that for `CN(C)C(N)=Nc1ccc(C(=O)NCC(=O)N2CCN(CC(=O)O)C(=O)[C@@H]2CC(=O)O)cc1` was 210 nM. With `N=C(N)NCCC[C@H](N)C(=O)NCC(=O)N[C@@H](CC(=O)O)C(=O)N[C@@H](Cc1ccccc1)C(=O)O` (H-RGDF-OH), the IC50 is 110 nM.
